From ChEMBL document CHEMBL1152486, “Synthesis and antitumor activity of optically active thiourea and their 2-aminobenzothiazole derivatives: a novel class of anticancer agents” (Eur J Med Chem, 2009) come the findings set out here.

The term IC50 denotes the concentration at which inhibition is half-maximal. High values mean weaker potency in that assay, low ones greater potency in that assay.

Common to all, as to assay type: functional, cell-based
For test [1], the system named is HeLa. Nature of the test: Cytotoxicity against human HeLa cells after 24 hrs by MTT assay. Put shortly:
(§1)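 Standard MTT, 24 h exposure. Cells plated at 10^4/well and allowed 24 h to attach, then exposed to 1–100 μM compound (dissolved in 0.1% DMSO, diluted in medium; vehicle controls 0.1% DMSO). MTT 1 mg/ml for 4 h at 37 °C, formazan dissolved in DMSO, absorbance read at 540 nm. IC50 taken as concentration giving 50% growth inhibition; triplicate.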
For orientation: Tetrazolium assays rely on reduction of a dye to a coloured formazan, in cell work by metabolically active cells.

Test [2] can be described thus: Cytotoxicity against mouse EAC after 24 hrs by MTT assay. The following applies: Ehrlich. Put shortly: as §1
Test [3] relates to MCF7. The experiment in a line: Cytotoxicity against human MCF7 cells after 24 hrs by MTT assay. The essentials:
as §1

Test [4] deals with MCF7. The experiment in a line: Cytotoxicity against human MCF7 cells after 72 hrs by MTT assay. The conditions noted are these: MCF7, 72 h. Put shortly: (§2)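 MCF-7 time-course MTT. Cells seeded at 5 × 10^3/well and exposed to 1–50 μM compound. Percentage cytotoxicity and IC50 determined at 24, 48 and 72 h of drug incubation. MTT read-out at 540 nm after formazan solubilization in DMSO.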

Test [5] concerns MCF7. The experiment in a line: Cytotoxicity against human MCF7 cells by MTT assay. Put shortly: as §2
Test [6] deals with MCF7. The experiment in a line: Cytotoxicity against human MCF7 cells after 48 hrs by MTT assay. The following applies: MCF7, 48 h. The essentials:
as §2

Test [7] has as its system MCF7. The experiment in a line: DNA damaging activity in human MCF7 cells assessed as olive tail moment after 24 hrs by alkaline comet assay. Put shortly:
(§3)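 Alkaline comet assay in MCF-7 after 24 h exposure to 5–50 μM. About 20,000 cells embedded in 0.75% low-melt agarose over a 1.5% agarose layer. Alkaline unwinding 1 h, then electrophoresis at pH 13 for 20 min, 16 V. Ethidium bromide staining; ~50 cells scored per slide, two slides per concentration; means ± SEM.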

Test [8] deals with MCF7. Nature of the test: DNA damaging activity in human MCF7 cells assessed as increase in tail moment after 24 hrs by alkaline comet assay. The essentials:
as §3

Test [9] relates to MCF7. The experiment in a line: DNA damaging activity in human MCF7 cells assessed as tail DNA content after 24 hrs by alkaline comet assay. Put shortly:
as §3

Test [10] has as its system MCF7. The experiment in a line: DNA damaging activity in human MCF7 cells assessed as elongated tail length after 24 hrs by alkaline comet assay. The essentials:
as §3

SMILES strings stand for the structures.

As for `COc1ccc([C@@H](C)NC(=S)Nc2ccc(F)c(Cl)c2)cc1`, the IC50 in test [1] was 77.5 µM; in [2], 45.6 µM; in test [3], “Dose-dependent effect”.

Take `CC[C@@H](NC(=S)Nc1ccc(F)c(Cl)c1)c1ccccc1`: the IC50 is 80.2 µM in test [2] and “Dose-dependent effect” in [3].

Take `Fc1ccc(NC(=S)NC2CCCCC2OCc2ccccc2)cc1Cl` (stereo not drawn): the half-maximal inhibitory concentration (IC50) was 33.8 µM in test [1]; 10.6 µM in test [2]; “Dose-dependent effect” in test [3]; 8.61 µM in test [4]; “tde” in [5] (TDE = time-dependent effect); 12.8 µM in test [6].

As for `Fc1cc2sc(N[C@@H]3CCCC[C@@H]3OCc3ccccc3)nc2cc1Cl`, the IC50 was 60.8 µM in test [1], 20.6 µM in [2] and “Dose-dependent effect” in test [3].

Consider `C[C@@H](NC(=S)Nc1ccc(F)c(Cl)c1)c1ccccc1`, for which the IC50 in [1] was 66.2 µM; in test [2], 23.6 µM; in test [3], “Dose-dependent effect”.

With `COc1cccc2c1C(=O)c1c(O)c3c(c(O)c1C2=O)C[C@@](O)(C(=O)CO)C[C@@H]3O[C@H]1C[C@H](N)[C@H](O)[C@H](C)O1` [DOXORUBICIN], the values for the IC50 in [2] and in test [3] were 4.18 µM and “Dose-dependent effect”, respectively.

Regarding `C[C@@H](NC(=S)Nc1ccc(F)c(Cl)c1)c1ccc(F)cc1`, the figures for the IC50 in test [1], in test [2] and in test [3] were 71.4 µM, 29.9 µM and “Dose-dependent effect”, respectively.

As to `CCCCCC[C@@H](C)NC(=S)Nc1ccc(F)c(Cl)c1`, the 50% inhibitory concentration (IC50) was 49.1 µM in [1], 25.5 µM in test [2] and “Dose-dependent effect” in test [3].

As for `CCC(Nc1nc2cc(Cl)c(F)cc2s1)c1ccccc1` (single isomer, unassigned), the concentration for half-maximal inhibition (IC50) in test [1] is 53.3 µM; in [2], 32.2 µM; in test [3], “Dose-dependent effect”.

For `CC(Nc1nc2cc(Cl)c(F)cc2s1)c1ccc(F)cc1` (single isomer, unassigned), the figures for the IC50 in test [1], in test [2] and in test [3] were 61.9 µM, 35.4 µM and “Dose-dependent effect”, respectively.

Turning to `C[C@@H](NC(=S)Nc1ccc(F)c(Cl)c1)c1ccc(Cl)cc1`, the half-maximal inhibitory concentration (IC50) was 43 µM in [1]; 17.3 µM in test [2]; “Dose-dependent effect” in [3]; 11.4 µM in test [4]; “tde” in test [5]; 16.3 µM in [6]. In addition, the Activity result in test [7], in test [8], in test [9] and in test [10] was “Dose-dependent effect” in each case.

In the case of `CC(Nc1nc2cc(Cl)c(F)cc2s1)C1CCCCC1` (single isomer, unassigned), the IC50 in [1] is 72.5 µM; in test [2], 29.8 µM; in test [3], “Dose-dependent effect”.

For the molecule `COc1ccc(C(C)Nc2nc3cc(Cl)c(F)cc3s2)cc1` (single isomer, unassigned), the IC50 was 75.4 µM in test [2] and “Dose-dependent effect” in [3].

As for `CCCCCC[C@@H](C)Nc1nc2cc(Cl)c(F)cc2s1`, the IC50 was 48 µM in test [1]; 24.6 µM in test [2]; “Dose-dependent effect” in [3]; 15 µM in test [4]; “tde” in [5] (TDE = time-dependent effect); 24.8 µM in [6].

For `CC(Nc1nc2cc(Cl)c(F)cc2s1)c1ccccc1` (single isomer, unassigned), the IC50 in test [1] is 58.9 µM; in test [2] it was 36.6 µM; in test [3], “Dose-dependent effect”.

Regarding `C[C@@H](Nc1nc2cc(Cl)c(F)cc2s1)c1ccc(Cl)cc1`, the figures for the concentration for half-maximal inhibition (IC50) in [1], in test [2] and in [3] were 69.7 µM, 25.5 µM and “Dose-dependent effect”, respectively.
